# Tested on: Fibroblast
# Experiment: Multiplex assay against human fibroblast
# Type: toxicity, cell-based
# Summary of the method: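 On a CQ1 microscope at 37°C and 5% CO2, live cells were imaged after compound addition. They had been stained at seeding with Hoechst33342, BioTracker Green Microtubule Cytoskeleton Dye, MitoTracker Red and Annexin V Alexa Fluor 680. CellPathfinder machine-learning gating assigned cells to Hoechst high-intensity objects or normal cells, normal cells to healthy, pyknosed or fragmented nuclei, and pyknosed cells to mitotic or apoptotic. Tubulin, mitochondrial-mass and membrane-permeability phenotypes are per cents of healthy-nucleus cells.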
# [1] = 12 h, 1 µM, compound concentration 1 uM, replicate 1
# [2] = 12 h, 1 µM, compound concentration 1 uM, replicate 2
# [3] = 12 h, 10 µM, compound concentration 10 uM, replicate 1
# [4] = 12 h, 10 µM, compound concentration 10 uM, replicate 2
# [5] = 24 h, 1 µM, compound concentration 1 uM, replicate 1
# [6] = 24 h, 1 µM, compound concentration 1 uM, replicate 2
# [7] = 24 h, 10 µM, compound concentration 10 uM, replicate 1
# [8] = 24 h, 10 µM, compound concentration 10 uM, replicate 2
# [9] = 48 h, 1 µM, compound concentration 1 uM, replicate 1
# [10] = 48 h, 1 µM, compound concentration 1 uM, replicate 2
# [11] = 48 h, 10 µM, compound concentration 10 uM, replicate 1
# [12] = 48 h, 10 µM, compound concentration 10 uM, replicate 2
compound,measurement,setting,value
C[C@H]1[C@H]2CC[C@H]3[C@@H]4CC=C5C[C@@H](N(C)C)CC[C@]5(C)[C@H]4CC[C@]23CN1C [CONESSINE],Population Apoptotic (%),[1],45%
same,Population Fragmented Nuclei (%),[1],15%
same,Population Healthy Nuclei (%),[1],73%
same,Population Hoechst High Intensity Objects (%),[1],1%
same,Population Membrane Permeable-Phenotype (%),[1],0%
same,Population Mitochondria Different-Phenotype (%),[1],8%
same,Population Mitotic Cells (%),[1],55%
same,Population Normal (%),[1],98%
same,Population Pyknosed Nuclei (%),[1],11%
same,Population Tubulin-Different-Phenotype (%),[1],19%
same,Total Cell Count,[1],174
same,Population Apoptotic (%),[2],29%
same,Population Fragmented Nuclei (%),[2],33%
same,Population Healthy Nuclei (%),[2],41%
same,Population Hoechst High Intensity Objects (%),[2],2%
same,Population Membrane Permeable-Phenotype (%),[2],7%
same,Population Mitochondria Different-Phenotype (%),[2],2%
same,Population Mitotic Cells (%),[2],70%
same,Population Normal (%),[2],97%
same,Population Pyknosed Nuclei (%),[2],24%
same,Population Tubulin-Different-Phenotype (%),[2],46%
same,Total Cell Count,[2],101
same,Population Apoptotic (%),[3],37%
same,Population Fragmented Nuclei (%),[3],26%
same,Population Healthy Nuclei (%),[3],60%
same,Population Hoechst High Intensity Objects (%),[3],3%
same,Population Membrane Permeable-Phenotype (%),[3],5%
same,Population Mitochondria Different-Phenotype (%),[3],10%
same,Population Mitotic Cells (%),[3],62%
same,Population Normal (%),[3],96%
same,Population Pyknosed Nuclei (%),[3],13%
same,Population Tubulin-Different-Phenotype (%),[3],32%
same,Total Cell Count,[3],189
same,Population Apoptotic (%),[4],43%
same,Population Healthy Nuclei (%),[4],45%
same,Population Membrane Permeable-Phenotype (%),[4],8%
same,Population Mitochondria Different-Phenotype (%),[4],4%
same,Population Mitotic Cells (%),[4],56%
same,Population Pyknosed Nuclei (%),[4],28%
same,Population Tubulin-Different-Phenotype (%),[4],58%
same,Total Cell Count,[4],110
same,Population Apoptotic (%),[5],43%
same,Population Fragmented Nuclei (%),[5],13%
same,Population Healthy Nuclei (%),[5],73%
same,Population Hoechst High Intensity Objects (%),[5],2%
same,Population Membrane Permeable-Phenotype (%),[5],1%
same,Population Mitochondria Different-Phenotype (%),[5],4%
same,Population Mitotic Cells (%),[5],56%
same,Population Normal (%),[5],97%
same,Population Pyknosed Nuclei (%),[5],13%
same,Population Tubulin-Different-Phenotype (%),[5],22%
same,Total Cell Count,[5],175
same,Population Apoptotic (%),[6],40%
same,Population Fragmented Nuclei (%),[6],27%
same,Population Healthy Nuclei (%),[6],48%
same,Population Hoechst High Intensity Objects (%),[6],4%
same,Population Membrane Permeable-Phenotype (%),[6],13%
same,Population Mitochondria Different-Phenotype (%),[6],6%
same,Population Mitotic Cells (%),[6],59%
same,Population Normal (%),[6],95%
same,Population Pyknosed Nuclei (%),[6],24%
same,Population Tubulin-Different-Phenotype (%),[6],61%
same,Total Cell Count,[6],95
same,Population Apoptotic (%),[7],64%
same,Population Fragmented Nuclei (%),[7],28%
same,Population Healthy Nuclei (%),[7],61%
same,Population Hoechst High Intensity Objects (%),[7],3%
same,Population Membrane Permeable-Phenotype (%),[7],1%
same,Population Mitochondria Different-Phenotype (%),[7],7%
same,Population Mitotic Cells (%),[7],35%
same,Population Normal (%),[7],96%
same,Population Pyknosed Nuclei (%),[7],9%
same,Population Tubulin-Different-Phenotype (%),[7],27%
same,Total Cell Count,[7],190
same,Population Apoptotic (%),[8],36%
same,Population Healthy Nuclei (%),[8],39%
same,Population Hoechst High Intensity Objects (%),[8],2%
same,Population Membrane Permeable-Phenotype (%),[8],7%
same,Population Mitotic Cells (%),[8],63%
same,Population Normal (%),[8],97%
same,Population Pyknosed Nuclei (%),[8],32%
same,Population Tubulin-Different-Phenotype (%),[8],60%
same,Total Cell Count,[8],106
same,Population Apoptotic (%),[9],50%
same,Population Fragmented Nuclei (%),[9],17%
same,Population Healthy Nuclei (%),[9],73%
same,Population Hoechst High Intensity Objects (%),[9],5%
same,Population Membrane Permeable-Phenotype (%),[9],0%
same,Population Mitochondria Different-Phenotype (%),[9],3%
same,Population Mitotic Cells (%),[9],50%
same,Population Normal (%),[9],94%
same,Population Pyknosed Nuclei (%),[9],9%
same,Population Tubulin-Different-Phenotype (%),[9],27%
same,Total Cell Count,[9],178
same,Population Apoptotic (%),[10],47%
same,Population Fragmented Nuclei (%),[10],37%
same,Population Healthy Nuclei (%),[10],45%
same,Population Hoechst High Intensity Objects (%),[10],0%
same,Population Membrane Permeable-Phenotype (%),[10],17%
same,Population Mitochondria Different-Phenotype (%),[10],8%
same,Population Mitotic Cells (%),[10],52%
same,Population Normal (%),[10],99%
same,Population Pyknosed Nuclei (%),[10],16%
same,Population Tubulin-Different-Phenotype (%),[10],63%
same,Total Cell Count,[10],104
same,Population Apoptotic (%),[11],66%
same,Population Fragmented Nuclei (%),[11],26%
same,Population Healthy Nuclei (%),[11],62%
same,Population Hoechst High Intensity Objects (%),[11],6%
same,Population Membrane Permeable-Phenotype (%),[11],0%
same,Population Mitochondria Different-Phenotype (%),[11],4%
same,Population Mitotic Cells (%),[11],33%
same,Population Normal (%),[11],93%
same,Population Pyknosed Nuclei (%),[11],10%
same,Population Tubulin-Different-Phenotype (%),[11],25%
same,Total Cell Count,[11],190
same,Population Apoptotic (%),[12],27%
same,Population Fragmented Nuclei (%),[12],29%
same,Population Healthy Nuclei (%),[12],48%
same,Population Hoechst High Intensity Objects (%),[12],2%
same,Population Membrane Permeable-Phenotype (%),[12],8%
same,Population Mitochondria Different-Phenotype (%),[12],6%
same,Population Mitotic Cells (%),[12],72%
same,Population Normal (%),[12],97%
same,Population Pyknosed Nuclei (%),[12],22%
same,Population Tubulin-Different-Phenotype (%),[12],62%
same,Total Cell Count,[12],102
CC1(COc2ccc3c(c2)ncn3-c2ccc3cccc(N4CCC(N)CC4)c3n2)COC1 [CRENOLANIB],Population Apoptotic (%),[1],61%
same,Population Fragmented Nuclei (%),[1],27%
same,Population Healthy Nuclei (%),[1],60%
same,Population Hoechst High Intensity Objects (%),[1],2%
same,Population Membrane Permeable-Phenotype (%),[1],0%
same,Population Mitochondria Different-Phenotype (%),[1],4%
same,Population Mitotic Cells (%),[1],38%
same,Population Normal (%),[1],97%
same,Population Pyknosed Nuclei (%),[1],12%
same,Population Tubulin-Different-Phenotype (%),[1],48%
same,Population Apoptotic (%),[2],18%
same,Population Fragmented Nuclei (%),[2],33%
same,Population Healthy Nuclei (%),[2],47%
same,Population Hoechst High Intensity Objects (%),[2],4%
same,Population Membrane Permeable-Phenotype (%),[2],7%
same,Population Mitochondria Different-Phenotype (%),[2],9%
same,Population Mitotic Cells (%),[2],81%
same,Population Normal (%),[2],95%
same,Population Pyknosed Nuclei (%),[2],18%
same,Population Tubulin-Different-Phenotype (%),[2],67%
same,Population Apoptotic (%),[3],33%
same,Population Fragmented Nuclei (%),[3],21%
same,Population Healthy Nuclei (%),[3],48%
same,Population Hoechst High Intensity Objects (%),[3],4%
same,Population Membrane Permeable-Phenotype (%),[3],2%
same,Population Mitochondria Different-Phenotype (%),[3],6%
same,Population Mitotic Cells (%),[3],66%
same,Population Normal (%),[3],95%
same,Population Pyknosed Nuclei (%),[3],30%
same,Population Tubulin-Different-Phenotype (%),[3],43%
same,Population Apoptotic (%),[4],34%
same,Population Fragmented Nuclei (%),[4],29%
same,Population Healthy Nuclei (%),[4],40%
same,Population Hoechst High Intensity Objects (%),[4],13%
same,Population Membrane Permeable-Phenotype (%),[4],6%
same,Population Mitochondria Different-Phenotype (%),[4],9%
same,Population Mitotic Cells (%),[4],65%
same,Population Normal (%),[4],86%
same,Population Tubulin-Different-Phenotype (%),[4],48%
same,Population Apoptotic (%),[5],92%
same,Population Fragmented Nuclei (%),[5],29%
same,Population Healthy Nuclei (%),[5],60%
same,Population Hoechst High Intensity Objects (%),[5],0%
same,Population Membrane Permeable-Phenotype (%),[5],0%
same,Population Mitochondria Different-Phenotype (%),[5],9%
same,Population Mitotic Cells (%),[5],7%
same,Population Normal (%),[5],99%
same,Population Pyknosed Nuclei (%),[5],9%
same,Population Tubulin-Different-Phenotype (%),[5],61%
same,Population Apoptotic (%),[6],50%
same,Population Fragmented Nuclei (%),[6],41%
same,Population Healthy Nuclei (%),[6],48%
same,Population Hoechst High Intensity Objects (%),[6],1%
same,Population Membrane Permeable-Phenotype (%),[6],4%
same,Population Mitotic Cells (%),[6],50%
same,Population Normal (%),[6],98%
same,Population Pyknosed Nuclei (%),[6],10%
same,Population Tubulin-Different-Phenotype (%),[6],63%
same,Population Apoptotic (%),[7],36%
same,Population Fragmented Nuclei (%),[7],23%
same,Population Healthy Nuclei (%),[7],51%
same,Population Hoechst High Intensity Objects (%),[7],16%
same,Population Membrane Permeable-Phenotype (%),[7],0%
same,Population Mitochondria Different-Phenotype (%),[7],8%
same,Population Mitotic Cells (%),[7],63%
same,Population Normal (%),[7],83%
same,Population Pyknosed Nuclei (%),[7],24%
same,Population Tubulin-Different-Phenotype (%),[7],23%
same,Population Apoptotic (%),[8],34%
same,Population Fragmented Nuclei (%),[8],25%
same,Population Healthy Nuclei (%),[8],46%
same,Population Hoechst High Intensity Objects (%),[8],17%
same,Population Membrane Permeable-Phenotype (%),[8],6%
same,Population Mitochondria Different-Phenotype (%),[8],6%
same,Population Mitotic Cells (%),[8],65%
same,Population Normal (%),[8],82%
same,Population Pyknosed Nuclei (%),[8],28%
same,Population Tubulin-Different-Phenotype (%),[8],38%
same,Population Apoptotic (%),[9],75%
same,Population Fragmented Nuclei (%),[9],32%
same,Population Healthy Nuclei (%),[9],60%
same,Population Hoechst High Intensity Objects (%),[9],1%
same,Population Membrane Permeable-Phenotype (%),[9],0%
same,Population Mitochondria Different-Phenotype (%),[9],8%
same,Population Mitotic Cells (%),[9],25%
same,Population Normal (%),[9],98%
same,Population Pyknosed Nuclei (%),[9],7%
same,Population Tubulin-Different-Phenotype (%),[9],55%
same,Population Apoptotic (%),[10],20%
same,Population Fragmented Nuclei (%),[10],44%
same,Population Healthy Nuclei (%),[10],44%
same,Population Hoechst High Intensity Objects (%),[10],0%
same,Population Membrane Permeable-Phenotype (%),[10],5%
same,Population Mitochondria Different-Phenotype (%),[10],7%
same,Population Mitotic Cells (%),[10],80%
same,Population Normal (%),[10],99%
same,Population Pyknosed Nuclei (%),[10],12%
same,Population Tubulin-Different-Phenotype (%),[10],74%
same,Population Apoptotic (%),[11],42%
same,Population Fragmented Nuclei (%),[11],16%
same,Population Healthy Nuclei (%),[11],62%
same,Population Hoechst High Intensity Objects (%),[11],24%
same,Population Membrane Permeable-Phenotype (%),[11],1%
same,Population Mitochondria Different-Phenotype (%),[11],6%
same,Population Mitotic Cells (%),[11],57%
same,Population Normal (%),[11],75%
same,Population Pyknosed Nuclei (%),[11],21%
same,Population Tubulin-Different-Phenotype (%),[11],23%
same,Population Apoptotic (%),[12],37%
same,Population Fragmented Nuclei (%),[12],23%
same,Population Healthy Nuclei (%),[12],42%
same,Population Hoechst High Intensity Objects (%),[12],21%
same,Population Mitotic Cells (%),[12],62%
same,Population Normal (%),[12],78%
same,Population Pyknosed Nuclei (%),[12],33%
same,Population Tubulin-Different-Phenotype (%),[12],27%
